“Also recorded” adds a separate entry of the source.
What was measured:
[1] = tested on: Tumor (iCCA) organoids; test: Organoid viability, CellTiter-Glo 3D; assay type: cell-based, human; details: 72 h; for EC50: Homo sapiens, read-out: EC50, iCCA-derived organoids growth
Summary of the method: (§1)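 Organoids came from dissociated patient tumour (iCCA) or non-tumour biopsies, embedded in reduced-growth-factor BME droplets with expansion medium. After 3 days, test compound was added at graded concentrations in expansion medium with 0.02% Tween20 for 72 h. Viability was read by CellTiter-Glo 3D luminescence as % of DMSO-treated organoids, with ≥3 independent experiments. EC50 (tumour organoids) came from nonlinear regression.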

[2] = tested on: non-tumor (NT) organoids; test: Organoid viability, CellTiter-Glo 3D; assay type: cell-based, human; details: 72 h
Summary of the method: as §1

[3] = molecular target: T1, mVDAC1 wild-type (Mus musculus, UniProt Q60932); test: Fluorescence polarization, NADH binding to purified VDAC1; details: read-out: KD of NADH, VDAC1 wild-type; 5 μM NADH titrated with protein; Hill fit
Summary of the method: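 NADH at 5 μM was titrated with increasing recombinant refolded mVDAC1 in 20 mM Tris, 50 mM NaCl, 0.1% LDAO, pH 8.0. NADH intrinsic fluorescence was read at ex 355 / em 460 nm. FP was computed from parallel and perpendicular intensities. KD came from a nonlinear Hill fit of FP against protein concentration, in triplicate.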

[4] = molecular target: mVDAC1 R218Y (Mus musculus, UniProt Q60932, R231Y); test: Thermal denaturation; assay type: binding; details: small molecule 1 mM in DMF; mean ± SEM n=3
Summary of the method: (§2)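 Wild-type or mutant refolded mVDAC1 (0.9 mg/ml final in 20 mM Tris-HCl, 50 mM NaCl, 0.1% LDAO, pH 8.0) was pretreated 1 h at 4°C with 1 mM test compound or 0.5% DMF. It was heated in capillaries from 35 to 95°C at 30°C/min while tryptophan fluorescence was read at 330/350 nm. Ti was the first-derivative maximum of F350/F330, checked by Hill fit. ΔTi was treated versus untreated, with ≥3 repeats.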

[5] = molecular target: T1, mVDAC1 wild-type; test: Thermal denaturation; assay type: binding; details: mean ± SEM n=3; for Temperature denaturation inflection point (Ti) shift: mVDAC1 0.9 mg/mL in LDAO, VA molecule 1 mM vs DMF 0.5%; for Inflection temperature T(i), WT: small molecule 1 mM in DMF
Summary of the method: as §2

[6] = molecular target: T2, mVDAC1 N238K (Mus musculus, UniProt Q60932, N251K); test: Fluorescence polarization NADH competition assay; assay type: binding
Summary of the method: (§3)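 This is an FP competition assay. Refolded, SEC-purified recombinant mVDAC1 (7 μM) was preloaded with 5 μM NADH and titrated with increasing test compound. Buffer was 20 mM Tris, 50 mM NaCl, 0.1% LDAO, pH 8.0. FP was computed from parallel and perpendicular intensities. Apparent KD came from a Hill fit of FP against compound concentration, run in triplicate.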

[7] = tested on: iCCA patient-derived 2D cells; test: MTT viability of patient-derived 2D cells; assay type: cell-based, human; details: 72 h exposure, 2μM
Summary of the method: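 Primary 2D cells came from iCCA patient biopsies, with paired non-tumour cells as control. Cells were grown in DMEM/F-12 with 10% FBS and 1% pen/strep. They were seeded at 5.000 cells/well, treated 3 days later with test compound at 2 μM for 72 h, and scored by MTT absorbance. n = 3.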

[8] = molecular target: T1, mVDAC1 wild-type; test: Fluorescence polarization NADH competition assay; assay type: binding
Summary of the method: as §3

[9] = molecular target: mVDAC1 N238R (Mus musculus, UniProt Q60932, N251R); test: Thermal denaturation; assay type: binding; details: small molecule 1 mM in DMF; mean ± SEM n=3
Summary of the method: as §2

[10] = molecular target: mVDAC1 F18A (Mus musculus, UniProt Q60932, F31A); test: Thermal denaturation; assay type: binding; details: small molecule 1 mM in DMF; mean ± SEM n=3
Summary of the method: as §2

[11] = molecular target: T2, mVDAC1 N238K; test: Thermal denaturation; assay type: binding; details: small molecule 1 mM in DMF; mean ± SEM n=3
Summary of the method: as §2

[12] = molecular target: mVDAC1 N207R (Mus musculus, UniProt Q60932, N220R); test: Thermal denaturation; assay type: binding; details: small molecule 1 mM in DMF; mean ± SEM n=3
Summary of the method: as §2

[13] = molecular target: T3, mVDAC1 K236A (Mus musculus, UniProt Q60932, K249A); test: Fluorescence polarization NADH competition assay; assay type: binding; details: apparent KD, NADH 5 μM, protein 7 μM, mean ± SEM n=3
Summary of the method: as §3

[14] = molecular target: mVDAC1 N238F (Mus musculus, UniProt Q60932, N251F); test: Thermal denaturation; assay type: binding; details: small molecule 1 mM in DMF; mean ± SEM n=3
Summary of the method: as §2

[15] = tested on: NIH-3T3; test: Cell viability MTT assay; assay type: cell-based; details: Mus musculus, NIH3T3, 48 h, read-out: Half the effective dose (EC50), cell viability
Summary of the method: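 NIH-3T3 kept in high-glucose DMEM with 10% calf serum and penicillin/streptomycin at 37°C, 5% CO₂, used at 70–80% confluency. Seeded 10.000 cells/well, treated 24 h later with a concentration range of test compound for 48 h. MTT added (final 5 mg/ml), 3 h at 37°C, formazan dissolved in DMSO, absorbance 590 nm. n = 3, mean ± SEM; EC50 by nonlinear regression.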

[16] = molecular target: T3, mVDAC1 K236A; test: Thermal denaturation; assay type: binding; details: small molecule 1 mM in DMF; mean ± SEM n=3
Summary of the method: as §2

[17] = molecular target: mVDAC1 (Mus musculus, UniProt Q60932); test: 19F NMR protein-ligand interaction experiment; assay type: binding; details: compound 100 μM in LDAO buffer, with 5 μM mVDAC1
Summary of the method: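 Recombinant mouse VDAC1 was expressed in E. coli M15, refolded from inclusion bodies into LDAO and purified by SEC. Test compound was used at 100 μM final in 20 mM Tris-HCl, 50 mM NaCl, 0.1% LDAO, pH 8.0, with or without 5 μM VDAC1. 19F spectra were taken at 298 K: 0.56 s acquisition, 1 s inter-scan delay, 256 scans, 2 Hz exponential broadening.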

Chain of mVDAC1 N207R (Q60932 14-296 N220R): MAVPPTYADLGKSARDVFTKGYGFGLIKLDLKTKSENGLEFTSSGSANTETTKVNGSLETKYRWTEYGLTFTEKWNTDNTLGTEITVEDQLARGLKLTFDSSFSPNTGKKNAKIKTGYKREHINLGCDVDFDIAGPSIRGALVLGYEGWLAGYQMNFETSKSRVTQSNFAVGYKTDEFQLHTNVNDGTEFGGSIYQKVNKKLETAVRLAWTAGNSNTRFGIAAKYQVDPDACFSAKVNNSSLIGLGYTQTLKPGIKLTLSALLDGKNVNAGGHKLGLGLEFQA
T1 sequence (Q60932 14-296): as the sequence (Q60932 14-296 N220R) above, with R207N counted along it
Chain of mVDAC1 (Q60932 14-296): as the sequence (Q60932 14-296 N220R) above, with R207N counted along it
T3 sequence (Q60932 14-296 K249A): as the sequence (Q60932 14-296 N220R) above, with R207N, K236A counted along it
Chain of mVDAC1 F18A (Q60932 14-296 F31A): as the sequence (Q60932 14-296 N220R) above, with F18A, R207N counted along it
Chain of mVDAC1 N238R (Q60932 14-296 N251R): as the sequence (Q60932 14-296 N220R) above, with R207N, N238R counted along it
Chain of mVDAC1 N238F (Q60932 14-296 N251F): as the sequence (Q60932 14-296 N220R) above, with R207N, N238F counted along it
Chain of mVDAC1 R218Y (Q60932 14-296 R231Y): as the sequence (Q60932 14-296 N220R) above, with R207N, R218Y counted along it
T2 sequence (Q60932 14-296 N251K): as the sequence (Q60932 14-296 N220R) above, with R207N, N238K counted along it

SMILES	effect on viability of iCCA organoids [1]	effect on viability of non-tumor organoids [2]	Kd [3]	Inflection temperature T(i), R218Y [4]	Temperature denaturation inflection point (Ti) shift [5]	Inflection temperature T(i), WT [5]	EC50 [1]	Kd [6]	reduction in iCCA cell viability [7]	Kd [8]	Inflection temperature T(i), N238R [9]	Inflection temperature T(i), F18A [10]	Inflection temperature T(i), N238K [11]	Inflection temperature T(i), N207R [12]	Kd [13]	Inflection temperature T(i), N238F [14]	EC50 [15]	Inflection temperature T(i), K236A [16]	19F resonance change upon VDAC1 binding [17]
Nc1ccn([C@@H]2O[C@H](CO)[C@@H](O)C2(F)F)c(=O)n1 [GMB, gemcitabine, reference compound]	significant efficacy	significant efficacy	–	–	–	–	–	–	–	–	–	–	–	–	–	–	–	–	–
NC(=O)C1=CN([C@@H]2O[C@H](COP(=O)(O)OP(=O)(O)OC[C@H]3O[C@@H](n4cnc5c(N)ncnc54)[C@H](O)[C@@H]3O)[C@@H](O)[C@H]2O)C=CC1 [NADH]	–	–	6.8 ± 0.06 µM	–	–	–	–	–	–	–	–	–	–	–	–	–	–	–	–
O=C(CC(O)(c1nc2ccccc2s1)C(F)(F)F)c1cccc(Br)c1 (stereo not drawn) [VA-C1, 3-(1,3-benzothiazol-2-yl)-1-(3-bromophenyl)-4,4,4-trifluoro-3-hydroxybutan-1-one]	reduce cell viability of iCCA organoids in a dose-dependent manner	–	–	62.3 ± 0.1 °C	+4.6 ± 0.1 °C	60.2 ± 0.1 °C	15 ± 2 µM	15.2 ± 0.1 µM	about 50%	18.7 ± 0.3 µM	62.5 ± 0.1 °C	58.0 ± 0.1 °C	64.0 ± 0.1 °C	63.2 ± 0.1 °C	26.4 ± 0.4 µM	64.0 ± 0.1 °C	146 ± 3 µM	57.3 ± 0.1 °C	direct binding; also recorded: reduction and broadening of its peak
Cc1ccc(C(=O)OCC(=O)N=c2sccn2Cc2ccccc2Cl)s1 [VA-C6, [2-[[3-[(2-chlorophenyl)methyl]-1,3-thiazol-2-ylidene]amino]-2-oxoethyl] 5-methylthiophene-2-carboxylate]	–	–	–	61.6 ± 0.1 °C	+4.6 ± 0.1 °C	60.2 ± 0.1 °C	–	14.9 ± 0.5 µM	–	18.7 ± 0.6 µM	61.8 ± 0.1 °C	58.1 ± 0.1 °C	63.8 ± 0.1 °C	63.0 ± 0.1 °C	28.8 ± 0.2 µM	63.2 ± 0.1 °C	127 ± 4 µM	57.0 ± 0.1 °C	–
CC(=O)N(c1nc(COC(=O)c2ccsc2)cs1)c1ccccc1F [VA-D10, [2-(N-acetyl-2-fluoroanilino)-1,3-thiazol-4-yl]methyl thiophene-3-carboxylate]	reduce cell viability of iCCA organoids in a dose-dependent manner	–	–	62.2 ± 0.2 °C	+4.9 ± 0.1 °C	60.5 ± 0.1 °C	25 ± 6 µM	10.7 ± 0.1 µM	about 50%	18.5 ± 0.2 µM	63.1 ± 0.1 °C	57.3 ± 0.1 °C	64.4 ± 0.1 °C	62.9 ± 0.1 °C	28 ± 0.7 µM	63.3 ± 0.1 °C	160 ± 4 µM	57.9 ± 0.1 °C	direct binding; also recorded: significantly move their chemical shifts
O=C1C(=Cc2ccc(Cl)cc2)CSc2ccccc21 [VA-D11, 3-[(4-chlorophenyl)methylidene]thiochromen-4-one]	–	–	–	62.3 ± 0.1 °C	+4.7 ± 0.1 °C	60.2 ± 0.1 °C	–	13.1 ± 0.4 µM	–	15.9 ± 0.7 µM	63.1 ± 0.1 °C	57.2 ± 0.1 °C	64.5 ± 0.1 °C	62.9 ± 0.1 °C	24.2 ± 0.6 µM	63.1 ± 0.1 °C	118 ± 3 µM	57.9 ± 0.1 °C	–
